According to ChEMBL document CHEMBL4382232, “Grayanane Diterpenoid Glucosides from the Leaves of Rhododendron micranthum and Their Bioactivities Evaluation” (2018):
The source made the active and inactive calls. No cut-off for these calls is given here.

What was measured:
HL-60 = assay: Cytotoxicity against human HL60 cells at 40 uM after 48 hrs by MTT assay; assay type: functional, cell-based
Mus musculus [1] = assay: Antinociceptive activity in Kunming mouse model of acetic-acid-induced writhing assessed as inhibition of writhing numbers at 5 mg/kg measured for 30 mins relative to control; assay type: functional; details: 0.5 h
Method in brief: (§1)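 Acetic-acid-induced writhing model in Kunming mice (10 per group); doses 0.2, 1.0 and 5.0 mg/kg; vehicle-treated and morphine positive-control groups; inhibition of writhing relative to vehicle; mean ± SEM; one-way ANOVA with Bonferroni test. Animal work approved by institutional ethics committee.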

MCF7 = assay: Cytotoxicity against human MCF7 cells at 40 uM after 48 hrs by MTT assay; assay type: functional, cell-based
Mus musculus [2] = assay: Antinociceptive activity in Kunming mouse model of acetic-acid-induced writhing assessed as inhibition of writhing numbers at 0.2 mg/kg measured for 30 mins relative to control; assay type: functional; details: 0.5 h; method in brief: as §1
SW480 = assay: Cytotoxicity against human SW480 cells at 40 uM after 48 hrs by MTT assay; assay type: functional, cell-based
Mus musculus [3] = assay: Antinociceptive activity in Kunming mouse model of acetic-acid-induced writhing assessed as inhibition of writhing numbers at 1 mg/kg measured for 30 mins relative to control; assay type: functional; details: 0.5 h; method in brief: as §1
SMMC-7721 = assay: Cytotoxicity against human SMMC7721 cells at 40 uM after 48 hrs by MTT assay; assay type: functional, cell-based
RAW264.7 = assay: Anti-inflammatory activity in mouse RAW264.7 cells assessed as inhibition of LPS-induced NO production at 40 uM; assay type: functional, cell-based
[4] = molecular target: T1, Tyrosine-protein phosphatase non-receptor type 1 (Homo sapiens) (UniProt P18031); assay: Inhibition of recombinant human PTP1B at 40 uM using pNPP as substrate preincubated for 10 mins followed by substrate addition and measured after 30 mins at 5 mins time interval for 30 mins
T1 sequence (whole entry): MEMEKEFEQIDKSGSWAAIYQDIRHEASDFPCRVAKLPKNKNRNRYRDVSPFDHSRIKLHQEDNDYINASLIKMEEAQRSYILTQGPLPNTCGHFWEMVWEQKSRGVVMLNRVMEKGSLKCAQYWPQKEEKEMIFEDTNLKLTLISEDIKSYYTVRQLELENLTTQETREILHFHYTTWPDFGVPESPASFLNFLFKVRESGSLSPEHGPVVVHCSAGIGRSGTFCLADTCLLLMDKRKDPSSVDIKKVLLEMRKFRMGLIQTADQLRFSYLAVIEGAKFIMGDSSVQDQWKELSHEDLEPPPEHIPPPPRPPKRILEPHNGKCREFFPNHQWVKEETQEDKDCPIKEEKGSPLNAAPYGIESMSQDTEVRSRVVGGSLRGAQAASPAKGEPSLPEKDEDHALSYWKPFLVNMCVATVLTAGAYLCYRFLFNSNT

A549 = assay: Cytotoxicity against human A549 cells at 40 uM after 48 hrs by MTT assay; assay type: functional, cell-based

## C=C1[C@H]2C[C@H](O[C@@H]3O[C@H](CO)[C@@H](O)[C@H](O)[C@H]3O)C(C)(C)[C@]2(O)CC[C@@]23C[C@@H](CC[C@@H]12)[C@](C)(O)C3
HL-60
  Activity: inactive
Mus musculus [1]
  inhibition in vivo at 5 mg/kg: 82.3%
MCF7
  Activity: inactive
Mus musculus [2]
  inhibition in vivo at 0.2 mg/kg: 46.1%
SW480
  Activity: inactive
Mus musculus [3]
  inhibition in vivo at 1 mg/kg: 58.7%
SMMC-7721
  Activity: inactive
RAW264.7
  inhibition: inactive
[4]
  inhibition: inactive
A549
  Activity: inactive
